Data as given in ChEMBL document CHEMBL1932938, “From COX-2 inhibitor nimesulide to potent anti-cancer agent: synthesis, in vitro, in vivo and pharmacokinetic evaluation” (Eur J Med Chem, 2012).

Assays:
SK-BR-3 [1] = assay: Cell cycle arrest in human SK-BR-3 cells assessed as accumulation at G2/M phase at 0.10 uM after 3 hrs using propidium iodide staining by FACS analysis; type: functional
Procedure, shortened: (§1)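 SKBR-3 cells in RPMI1640 with 10% heat-inactivated FBS at 37 °C and 5% CO₂ were treated for the stated times. Cells were fixed overnight in 70% EtOH at −20 °C, then stained with propidium iodide buffer (38 mM sodium citrate pH 7.5, 69 µM PI, 120 µg/mL RNase A) for 15 min at room temperature in the dark. Up to 1×10⁴ gated cells were analyzed by flow cytometry, giving percent distribution per phase.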

SK-BR-3 [2] = assay: Cell cycle arrest in human SK-BR-3 cells assessed as accumulation at G1 phase at 0.10 uM after 3 hrs using propidium iodide staining by FACS analysis; type: functional; procedure, shortened: as §1
SK-BR-3 [3] = assay: Cell cycle arrest in human SK-BR-3 cells assessed as accumulation at S phase at 0.10 uM after 12 hrs using propidium iodide staining by FACS analysis; type: functional; procedure, shortened: as §1
SK-BR-3 [4] = assay: Cell cycle arrest in human SK-BR-3 cells assessed as accumulation at G1 phase at 5 uM after 12 hrs using propidium iodide staining by FACS analysis; type: functional; procedure, shortened: as §1
SK-BR-3 [5] = assay: Cell cycle arrest in human SK-BR-3 cells assessed as accumulation at G2/M phase at 5 uM after 12 hrs using propidium iodide staining by FACS analysis; type: functional; procedure, shortened: as §1
SK-BR-3 [6] = assay: Cell cycle arrest in human SK-BR-3 cells assessed as accumulation at G1 phase at 0.10 uM after 18 hrs using propidium iodide staining by FACS analysis; type: functional; procedure, shortened: as §1
SK-BR-3 [7] = assay: Cell cycle arrest in human SK-BR-3 cells assessed as accumulation at S phase at 0.10 uM after 18 hrs using propidium iodide staining by FACS analysis; type: functional; procedure, shortened: as §1
SK-BR-3 [8] = assay: Cell cycle arrest in human SK-BR-3 cells assessed as accumulation at G2/M phase at 5 uM after 18 hrs using propidium iodide staining by FACS analysis; type: functional; procedure, shortened: as §1
SK-BR-3 [9] = assay: Cell cycle arrest in human SK-BR-3 cells assessed as accumulation at S phase at 0.10 uM after 24 hrs using propidium iodide staining by FACS analysis; type: functional; procedure, shortened: as §1
SK-BR-3 [10] = assay: Cell cycle arrest in human SK-BR-3 cells assessed as accumulation at G1 phase at 0.25 uM after 24 hrs using propidium iodide staining by FACS analysis; type: functional; procedure, shortened: as §1
SK-BR-3 [11] = assay: Cell cycle arrest in human SK-BR-3 cells assessed as accumulation at G2/M phase at 0.25 uM after 24 hrs using propidium iodide staining by FACS analysis; type: functional; procedure, shortened: as §1
SK-BR-3 [12] = assay: Cell cycle arrest in human SK-BR-3 cells assessed as accumulation at G1 phase at 0.50 uM after 24 hrs using propidium iodide staining by FACS analysis; type: functional; procedure, shortened: as §1
CCRF-CEM = assay: Growth inhibition of human CCRF-CEM cells after 48 hrs by SRB assay; type: functional
K562 = assay: Growth inhibition of human K562 cells after 48 hrs by SRB assay; type: functional
EKVX = assay: Growth inhibition of human EKVX cells after 48 hrs by SRB assay; type: functional
HOP-92 = assay: Growth inhibition of human HOP92 cells after 48 hrs by SRB assay; type: functional
NCI-H23 = assay: Growth inhibition of human NCI-H23 cells after 48 hrs by SRB assay; type: functional
COLO 205 = assay: Growth inhibition of human COLO205 cells after 48 hrs by SRB assay; type: functional
SNB-19 = assay: Growth inhibition of human SNB19 cells after 48 hrs by SRB assay; type: functional
U-251 = assay: Growth inhibition of human U251 cells after 48 hrs by SRB assay; type: functional
M14 = assay: Growth inhibition of human M14 cells after 48 hrs by SRB assay; type: functional
MDA-MB-435 = assay: Growth inhibition of human MDA-MB-435 cells after 48 hrs by SRB assay; type: functional
SK-MEL-5 = assay: Growth inhibition of human SK-MEL-5 cells after 48 hrs by SRB assay; type: functional
A498 = assay: Growth inhibition of human A498 cells after 48 hrs by SRB assay; type: functional
MDA-MB-231 = assay: Growth inhibition of human MDA-MB-231 cells after 48 hrs by SRB assay; type: functional
MDA-MB-468 = assay: Growth inhibition of human MDA-MB-468 cells after 48 hrs by SRB assay; type: functional
[13] = Tmax in Sprague-Dawley rat plasma at 20 mg/kg, ip; type: ADME, organism-based; set-up: dose 20 mg/kg, route intraperitoneal
Procedure, shortened: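 Male Sprague–Dawley rats (300–350 g, n=3), fasted overnight with water allowed. Single 20 mg/kg i.p. dose in PBS with 0.1% Tween80 and 20% DMSO. Blood taken from saphenous and femoral veins into heparinized tubes at 0, 0.25, 0.5, 1, 2, 4, 8 and 24 h. Plasma quantified by LC-MS/MS (MRM, 483.3→404.3) after tert-butyl methyl ether/hexane extraction. Parameters derived non-compartmentally.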

SK-BR-3 [14] = assay: Cell cycle arrest in human SK-BR-3 cells assessed as accumulation at G1 phase at 0.50 uM after 3 hrs using propidium iodide staining by FACS analysis; type: functional; procedure, shortened: as §1
SK-BR-3 [15] = assay: Cell cycle arrest in human SK-BR-3 cells assessed as accumulation at Sub-G1 phase at 0.50 uM after 3 hrs using propidium iodide staining by FACS analysis; type: functional
SK-BR-3 [16] = assay: Cell cycle arrest in human SK-BR-3 cells assessed as accumulation at Sub-G1 phase at 0.50 uM after 6 hrs using propidium iodide staining by FACS analysis; type: functional
SK-BR-3 [17] = assay: Cell cycle arrest in human SK-BR-3 cells assessed as accumulation at G2/M phase at 5 uM after 6 hrs using propidium iodide staining by FACS analysis; type: functional; procedure, shortened: as §1
[18] = read-out: LC50 (the source's name)

SMILES: Cc1ccc(C)c(COc2cc(NC(=O)c3ccc4c(c3)OCO4)ccc2N(C)S(C)(=O)=O)c1
- Activity (SK-BR-3 [1]): 8.83%
- Activity (SK-BR-3 [2]): 70.84%
- Activity (SK-BR-3 [3]): 8.17%
- Activity (SK-BR-3 [4]): 63.71%
- Activity (SK-BR-3 [5]): 20.54%
- Activity (SK-BR-3 [6]): 75.43%
- Activity (SK-BR-3 [7]): 8.71%
- Activity (SK-BR-3 [8]): 21.8%
- Activity (SK-BR-3 [9]): 8.91%
- Activity (SK-BR-3 [10]): 41.27%
- Activity (SK-BR-3 [11]): 22.53%
- Activity (SK-BR-3 [12]): 31.77%
- GI50 (CCRF-CEM): 48.5 nM
- TGI (CCRF-CEM): > 100 µM
- growth inhibition (GI) (CCRF-CEM): Dose-dependent effect
- CC50 (CCRF-CEM; [18]): > 100 µM
- growth inhibition (GI) (K562): Dose-dependent effect
- GI50 (K562; K562, 48 h): 40.3 nM
- TGI (K562; K562, 48 h): > 100 µM
- CC50 (K562; K562, 48 h, read-out: LC50 (the source's name)): > 100 µM
- GI50 (EKVX): 598 nM
- TGI (EKVX): > 100 µM
- growth inhibition (GI) (EKVX): Dose-dependent effect
- CC50 (EKVX; [18]): > 100 µM
- growth inhibition (GI) (HOP-92): Dose-dependent effect
- GI50 (HOP-92; HOP-92, 48 h): 3.22 µM
- TGI (HOP-92; HOP-92, 48 h): > 100 µM
- CC50 (HOP-92; HOP-92, 48 h, read-out: LC50 (the source's name)): > 100 µM
- growth inhibition (GI) (NCI-H23): Dose-dependent effect
- GI50 (NCI-H23; NCI-H23, 48 h): 162 nM
- TGI (NCI-H23; NCI-H23, 48 h): > 100 µM
- CC50 (NCI-H23; NCI-H23, 48 h, read-out: LC50 (the source's name)): > 100 µM
- growth inhibition (GI) (COLO 205): Dose-dependent effect
- GI50 (COLO 205; COLO 205, 48 h): 318 nM
- TGI (COLO 205; COLO 205, 48 h): 1070 nM
- CC50 (COLO 205; COLO 205, 48 h, read-out: LC50 (the source's name)): > 100 µM
- growth inhibition (GI) (SNB-19): Dose-dependent effect
- GI50 (SNB-19; SNB-19, 48 h): 537 nM
- TGI (SNB-19; SNB-19, 48 h): > 100 µM
- CC50 (SNB-19; SNB-19, 48 h, read-out: LC50 (the source's name)): > 100 µM
- growth inhibition (GI) (U-251): Dose-dependent effect
- GI50 (U-251; U-251, 48 h): 266 nM
- TGI (U-251; U-251, 48 h): 21.9 µM
- CC50 (U-251; U-251, 48 h, read-out: LC50 (the source's name)): > 100 µM
- growth inhibition (GI) (M14): Dose-dependent effect
- GI50 (M14; M14, 48 h): 75.7 nM
- TGI (M14; M14, 48 h): 669 nM
- CC50 (M14; M14, 48 h, read-out: LC50 (the source's name)): > 100 µM
- growth inhibition (GI) (MDA-MB-435): Dose-dependent effect
- GI50 (MDA-MB-435; MDA-MB-435, 48 h): 28.5 nM
- TGI (MDA-MB-435; MDA-MB-435, 48 h): 91.4 nM
- CC50 (MDA-MB-435; MDA-MB-435, 48 h, read-out: LC50 (the source's name)): > 100 µM
- growth inhibition (GI) (SK-MEL-5): Dose-dependent effect
- GI50 (SK-MEL-5; SK-MEL-5, 48 h): 253 nM
- TGI (SK-MEL-5; SK-MEL-5, 48 h): 1650 nM
- CC50 (SK-MEL-5; SK-MEL-5, 48 h, read-out: LC50 (the source's name)): 34.1 µM
- growth inhibition (GI) (A498): Dose-dependent effect
- TGI (A498; A498, 48 h): 853 nM
- CC50 (A498; A498, 48 h, read-out: LC50 (the source's name)): > 100 µM
- growth inhibition (GI) (MDA-MB-231): Dose-dependent effect
- GI50 (MDA-MB-231; MDA-MB-231, 48 h): 256 nM
- TGI (MDA-MB-231; MDA-MB-231, 48 h): 926 nM
- CC50 (MDA-MB-231; MDA-MB-231, 48 h, read-out: LC50 (the source's name)): > 100 µM
- growth inhibition (GI) (MDA-MB-468): Dose-dependent effect
- GI50 (MDA-MB-468; MDA-MB-468, 48 h): 155 nM
- TGI (MDA-MB-468; MDA-MB-468, 48 h): 401 nM
- Tmax [13]: 2 h
- Activity (SK-BR-3 [14]): 67.14%
- Activity (SK-BR-3 [15]): 3.43%
- Activity (SK-BR-3 [16]): 4.03%
- Activity (SK-BR-3 [17]): 17.19%
